ChEMBL document CHEMBL1133296, “Synthesis and 5-hydroxytryptamine (5-HT) activity of 2,3,4,4a-tetrahydro-1H-pyrazino[1,2-a]quinoxalin-5-(6H)ones and 2,3,4,4a,5,6-hexahydro-1H-pyrazino[1,2-a]quinoxalines” (Bioorg Med Chem Lett, 2000)

What was measured:
[1] = target: T1, 5-hydroxytryptamine receptor 2C (Homo sapiens) (UniProt P28335); assay: Inhibitory activity using [3H]mesulergine as radioligand with receptor membranes isolated from a CHO-k cell line expressing the human 5-hydroxytryptamine 2C receptor at a concentration of 1 uM; format: cell-free
T1 sequence (whole entry): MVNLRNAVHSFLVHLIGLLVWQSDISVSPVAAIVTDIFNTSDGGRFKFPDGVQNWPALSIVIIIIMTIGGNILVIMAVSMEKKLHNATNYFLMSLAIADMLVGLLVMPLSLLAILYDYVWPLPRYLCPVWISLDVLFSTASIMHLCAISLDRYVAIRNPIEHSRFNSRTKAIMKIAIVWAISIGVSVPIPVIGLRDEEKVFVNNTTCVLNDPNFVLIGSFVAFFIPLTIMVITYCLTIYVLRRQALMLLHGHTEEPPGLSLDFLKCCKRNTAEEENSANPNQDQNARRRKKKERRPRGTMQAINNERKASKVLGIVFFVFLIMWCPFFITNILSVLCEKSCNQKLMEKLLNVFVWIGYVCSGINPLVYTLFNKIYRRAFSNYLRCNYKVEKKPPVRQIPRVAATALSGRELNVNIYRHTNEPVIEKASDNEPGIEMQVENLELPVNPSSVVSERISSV

[2] = target: T2, 5-hydroxytryptamine receptor 2C (Homo sapiens, UniProt P28335); assay: Agonistic activity for 5-HT2c (5-HT2C) by measuring [3H]inositol monophosphate fromation in CHO cells in which the human 5-HT2C receptor subtype was stably expressed; format: functional, cell-based
T2 sequence (P28335 whole entry): T1 sequence (whole entry)
In short: (§1)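 CHO cells stably expressing human 5-HT2C were labelled overnight with myo-[3H]inositol, washed, and preincubated 30 min in medium containing LiCl. Agonist was then added at 10^-10 to 10^-5 M for 30 min. [3H]IP was counted by liquid scintillation and expressed as % of the maximal 5-HT response. EC50 came from six-point curves in duplicate, fitted by a three-parameter logistic; Emax is relative to maximal 5-HT.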

[3] = target: T2, 5-hydroxytryptamine receptor 2C; assay: Binding affinity using [3H]mesulergine as radioligand with receptor membranes isolated from a CHO-k cell line expressing the human 5-hydroxytryptamine 2C receptor
In short: (§2)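 Competition binding used human 5-HT2C CHO membranes. [125I]DOI labelled agonist sites and [3H]mesulergine labelled antagonist sites. IC50 came from nine-point concentration curves, each point in triplicate. Ki was calculated by Cheng-Prusoff: Ki = IC50/(1 + [radioligand]/Kd).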

[4] = target: T2, 5-hydroxytryptamine receptor 2C; assay: Binding affinity using [125I]DOI as radioligand with membranes isolated from a CHO-k cell line expressing the human 5-hydroxytryptamine 2C receptor; in short: as §2
[5] = Emax values indicate relative efficacy compared to a maximally effective 5-HT2c (5-HT) concentration.; format: functional; in short: as §1
Rattus norvegicus [6] = assay: Concentration required to decrease food intake in Sprague-Dawley rats when compound administered orally; format: functional; conditions: po
In short: (§3)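 Male Sprague-Dawley rats were fasted 24 h, then given vehicle or test dose, ip or po. Powdered chow was returned and 2 h food intake was recorded. Each animal was fasted twice weekly (Monday, Thursday) and tested the following day. Groups were compared by one-way ANOVA with post hoc t-tests, and ED50 was calculated.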

Rattus norvegicus [7] = assay: Concentration required to decrease food intake in Sprague-Dawley rats when compound administered intraperitoneally; format: functional; conditions: ip; in short: as §3

SMILES | inhibition [1] | Ki [3] | Emax [5] | also measured
O=C1Nc2ccc(Cl)cc2N2CCNCC12 (centres undefined) | 67% |  |  | 
Clc1cc2c(cc1Cl)N1CCNC[C@H]1CN2 |  | 61 nM | 82% | EC50 [2]: 45 nM; Ki [4]: 8 nM
c1ccc2c(c1)NCC1CNCCN21 (centres undefined) | 22% |  |  | 
O=C1Nc2cc(Cl)c(Cl)cc2N2CCNC[C@H]12 |  | 32 nM | 112% | ED50 (Rattus norvegicus [6]): 10 mg/kg; Ki [4]: 3 nM; ED50 (Rattus norvegicus [7]): 2 mg/kg
O=C1Nc2cc(F)ccc2N2CCNCC12 (centres undefined) | 7% |  |  | 
O=C1Nc2ccccc2N2CCNC[C@H]12 | 47% |  |  | 
O=C1Nc2cc(NC(=O)C(F)(F)F)ccc2N2CCNCC12 (centres undefined) | 21% |  |  | 
O=C1Nc2ccc(O)cc2N2CCNCC12 (centres undefined) | 24% |  |  | 
O=C1Nc2cccc(Cl)c2N2CCNCC12 (centres undefined) | 8% |  |  | 
NC(=O)c1ccc2c(c1)NC(=O)C1CNCCN21 (centres undefined) | 5% |  |  | 
O=C1Nc2ccc(Cl)cc2N2CCNC[C@H]12 |  | 238 nM | 95% | EC50 [2]: 86 nM; Ki [4]: 34 nM
O=C1Nc2cc(C(F)(F)F)c(Cl)cc2N2CCNC[C@@H]12 |  | 3600 nM | 85% | 
O=C1Nc2cc(C(F)(F)F)c(Cl)cc2N2CCNC[C@H]12 |  | 160 nM | 97% | 
Clc1cc2c(cc1Cl)N1CCNCC1CN2 (centres undefined) |  | 18 nM | 96% | EC50 [2]: 7.6 nM
Nc1ccc2c(c1)NC(=O)C1CNCCN21 (centres undefined) | 0% |  |  | 
CN1C(=O)C2CNCCN2c2ccccc21 (centres undefined) | 9% |  |  | 
O=C1Nc2cc(C(F)(F)F)ccc2N2CCNCC12 (centres undefined) | 46% |  |  | 
O=C1Nc2cc(C(F)(F)F)c(Cl)cc2N2CCNCC12 (centres undefined) |  | 84 nM | 108% | EC50 [2]: 136 nM; Ki [4]: 9 nM

SMILES | inhibition [1] | Ki [3] | Emax [5] | also measured
O=C1Nc2ccccc2N2CCNC[C@@H]12 | 10% |  |  | 
FC(F)(F)c1cc2c(cc1Cl)N1CCNC[C@@H]1CN2 |  | 92 nM | 76% | EC50 [2]: 19 nM; Ki [4]: 17 nM
COc1ccc2c(c1)N1CCNCC1C(=O)N2 (centres undefined) | 36% |  |  | 
COC(=O)c1ccc2c(c1)NC(=O)C1CNCCN21 (centres undefined) | 1% |  |  | 
O=C1Nc2cc(F)c(F)cc2N2CCNCC12 (centres undefined) |  | 1800 nM |  | 
Clc1cc2c(cc1Cl)N1CCNC[C@@H]1CN2 |  | 88 nM | 107% | EC50 [2]: 49 nM; Ki [4]: 7 nM
O=C1Nc2cc(Cl)c(Cl)cc2N2CCNCC12 (centres undefined) |  | 58 nM | 110% | Ki [4]: 4 nM
O=C1Nc2cc(Cl)ccc2N2CCNCC12 (centres undefined) | 33% |  |  | 
O=C1Nc2cc(Cl)c(Cl)cc2N2CCNC[C@@H]12 |  | 285 nM | 88% | 
O=C1Nc2ccc(Cl)c(Cl)c2N2CCNCC12 (centres undefined) |  | 1700 nM |  | Ki [4]: 1000 nM
CCCCN(CCCC)c1ccc2c(c1)NC(=O)C1CNCCN21 (centres undefined) | 7% |  |  | 
Cc1ccc2c(c1)N1CCNCC1C(=O)N2 (centres undefined) | 0% |  |  | 
O=C1Nc2c(Cl)cccc2N2CCNCC12 (centres undefined) | 15% |  |  | 
O=C(c1ccccc1)c1ccc2c(c1)NC(=O)C1CNCCN21 (centres undefined) |  | 9200 nM |  | Ki [4]: 2150 nM
O=C1Nc2ccccc2N2CCNCC12 (centres undefined) | 25% |  |  | 
O=C1Nc2c(Cl)cc(Cl)cc2N2CCNCC12 (centres undefined) |  | 368 nM |  | 
O=C1Nc2c(F)cccc2N2CCNCC12 (centres undefined) | 48% |  |  | 
O=C1Nc2ccc(F)cc2N2CCNCC12 (centres undefined) | 26% |  |  | 
